From ChEMBL document CHEMBL1800030, “Synthesis and biological evaluation of anilino substituted pyrimidine linked pyrrolobenzodiazepines as potential anticancer agents” (Bioorg Med Chem Lett, 2010)
The source made the active and inactive calls.

Experiments:
HOP-62 = assay: Cytotoxicity against human HOP62 cells after 48 hrs by SRB assay; format: functional; conditions: HOP-62, 48 h
In short: (§1)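 Cells from human breast, oral, ovary, colon, lung, prostate and cervix cancer lines were tested by sulforhodamine B assay. GI50 is 50% growth inhibition, given as mean ± SEM of three determinations. Activity cutoff was GI50 ≤10^-5 M. Adriamycin served as positive control.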

A549 = assay: Cytotoxicity against human A549 cells after 48 hrs by SRB assay; format: functional; conditions: A549, 48 h; in short: as §1
A-375 [1] = assay: Induction of apoptosis in human A375 cells at 4 uM after 24 hrs by FACS analysis (reference value: 5.61%); format: functional
A-375 [2] = assay: Induction of mitochondrial dysfunction in human A375 cells assessed as increase in cytosolic cytochrome c level at 4 uM after 24 hrs by Western blot analysis; format: functional, cell-based
In short: (§2)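 A375 cells were treated at 4 µM for 24 h, then p53 or cytosolic cytochrome c levels were measured by Western blot. β-Actin served as loading control. Controls were untreated cells and untreated cells plus DMSO.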

KB = assay: Cytotoxicity against human KB cells after 48 hrs by SRB assay; format: functional; in short: as §1
[3] = Cytotoxicity against human Gurav cells after 48 hrs by SRB assay; format: functional; in short: as §1
A-375 [4] = assay: Cell cycle arrest in human A375 cells assessed as accumulation at G2/M phase at 4 uM after 24 hrs by propidium iodide staining based FACS analysis (reference value: 17.65 to 23.26%); format: functional
A-375 [5] = assay: Cytotoxicity against human A375 cells after 24 hrs by MTT assay; format: functional, cell-based; conditions: A-375, 24 h
In short: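 MTT proliferation assay on A375 cells, with the IC50 derived from it.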

A2780 = assay: Cytotoxicity against human A2780 cells after 48 hrs by SRB assay; format: functional; conditions: A2780, 48 h; in short: as §1
PC-3 = assay: Cytotoxicity against human PC3 cells after 48 hrs by SRB assay; format: functional; conditions: PC-3, 48 h; in short: as §1
SiHa = assay: Cytotoxicity against human SiHa cells after 48 hrs by SRB assay; format: functional; in short: as §1
A-375 [6] = assay: Cytotoxicity against human A375 cells assessed as cell viability at 4 uM after 24 hrs by real time cell analyzer; format: functional; conditions: A-375, 24 h, read-out: Activity
In short: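 A375 cell viability was measured after exposure to compound at 4 µM, with percent viability reported.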

COLO 205 = assay: Cytotoxicity against human COLO205 cells after 48 hrs by SRB assay; format: functional; conditions: COLO 205, 48 h; in short: as §1
Nucleic Acid [7] = assay: Binding affinity to calf thymus DNA assessed as change in melting temperature at compound to DNA molar ratio of 1:5 at pH 7 after 18 hrs at 37 degC by thermal denaturation assay; format: nucleic-acid assay; conditions: Bos taurus
MCF7 = assay: Cytotoxicity against human MCF7 cells after 48 hrs by SRB assay; format: functional; conditions: MCF7, 48 h; in short: as §1
Nucleic Acid [8] = assay: Inhibition of BamH1-induced DNA cleavage activity in Escherichia coli pBR322 at 4 uM after 24 hrs by agarose gel electrophoresis; format: nucleic-acid assay
In short: (§3)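 pBR322 plasmid DNA was incubated with compound at 2–32 µM and then digested with BamHI. Restriction-digestion inhibition was judged against cut (BamHI, no compound) and uncut vector lanes.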

A-375 [9] = assay: Induction of apoptosis in human A375 cells assessed as PARP cleavage at 4 uM after 24 hrs by Western blot analysis
[10] = Cytotoxicity against human DWD cells after 48 hrs by SRB assay; format: functional; in short: as §1
A-375 [11] = assay: Cell cycle arrest in human A375 cells assessed as accumulation at S phase at 4 uM after 24 hrs by propidium iodide staining based FACS analysis (reference value: 12.04 to 15.67%); format: functional
A-375 [12] = assay: Upregulation of p53 gene expression in human A375 cells at 4 uM after 24 hrs by Western blot analysis; format: functional, cell-based; in short: as §2
A-375 [13] = assay: Cell cycle arrest in human A375 cells assessed as accumulation at G0/G1 phase at 4 uM after 24 hrs by propidium iodide staining based FACS analysis (reference value: 64.7 to 66.26%); format: functional
ZR-75-1 = assay: Cytotoxicity against human ZR-75-1 cells after 48 hrs by SRB assay; format: functional; conditions: ZR-75-1, 48 h; in short: as §1
Nucleic Acid [14] = assay: Inhibition of BamH1-induced DNA cleavage activity in Escherichia coli pBR322 at 8 uM after 24 hrs by agarose gel electrophoresis; format: nucleic-acid assay; in short: as §3
Nucleic Acid [15] = assay: Inhibition of BamH1-induced DNA cleavage activity in Escherichia coli pBR322 at 16 uM after 24 hrs by agarose gel electrophoresis; format: nucleic-acid assay
In short: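 RED100 restriction-digestion assay: pBR322 vector DNA incubated with compound at 2, 4, 8, 16 and 32 µM, then digested with BamHI. Lanes are compared with uncut vector and with vector cut by BamHI without compound. DNA binding is read as inhibition of BamHI cleavage.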

Compound	GI50 (HOP-62) [µM]	GI50 (A549) [µM]	Activity (A-375 [1]) [%]	Activity (A-375 [2])	GI50 (KB) [µM]	GI50 [3] [µM]	Activity (A-375 [4]) [%]	IC50 (A-375 [5]) [µM]	GI50 (A2780) [µM]	GI50 (PC-3) [µM]	GI50 (SiHa) [µM]	viability at 4 µM (A-375 [6]) [%]	GI50 (COLO 205) [µM]	ΔTm (Nucleic Acid [7]) [°C]	GI50 (MCF7) [µM]	inhibition (Nucleic Acid [8])	GI50 [10] [µM]	Activity (A-375 [11]) [%]	Activity (A-375 [13]) [%]	GI50 (ZR-75-1) [µM]	further results
COc1cc2c(cc1OCc1ccc(C(=O)Nc3ccc(C)c(Nc4nccc(-c5cccnc5)n4)c3)cc1)N=C[C@@H]1C[C@H](F)CN1C2=O	0.15	0.16	83.86	Active	0.12	0.13	0.16	0.16	0.13	0.14	0.12	33.7	< 0.1	7.1	< 0.1	inactive	0.14	0.2	98.44	0.15	Activity (A-375 [9]): Active; Activity (A-375 [12]): Active; inhibition (Nucleic Acid [14]): Active
Cc1ccc(NC(=O)c2ccc(CBr)cc2)cc1Nc1nccc(-c2cccnc2)n1							21											11	68		
COc1cc2c(cc1OCc1ccc(C(=O)Nc3ccc(C)c(Nc4nccc(-c5cccnc5)n4)c3)cc1)N=C[C@@H]1CCCN1C2=O	0.17	0.14	49.7	Active	0.14	< 0.1	5.67	1.1	0.13	0.15	0.17	48	0.12	6.8	0.14	inactive	0.13	13.55	80.98	0.16	Activity (A-375 [9]): Active; Activity (A-375 [12]): Active; inhibition (Nucleic Acid [14]): Active
COc1cccc2c1C(=O)c1c(O)c3c(c(O)c1C2=O)C[C@@](O)(C(=O)CO)C[C@@H]3O[C@H]1C[C@H](N)[C@H](O)[C@H](C)O1 [DOXORUBICIN]	0.14	0.15			0.11	0.12			< 0.1	0.17	2.1		< 0.1		< 0.1		< 0.1			0.13	
COc1cc2c(cc1O)N=C[C@@H]1CCCN1C2=O	0.15	0.16			0.17	0.16			0.14	0.2	0.17		0.11	0.7	0.17						inhibition (Nucleic Acid [15]): Active
COc1cc2c(cc1OCCCCC(=O)Nc1ccc(C)c(Nc3nccc(-c4cc(OC)c(OC)c(OC)c4)n3)c1)N=C[C@@H]1C[C@H](F)CN1C2=O	0.12	2.5	36.15	Active	0.17	0.15	6.04	5.6	0.18	0.17	1.8	64.9	2.1	2.5	0.16	inactive	0.18	17.19	76.76	2.7	Activity (A-375 [9]): Active; Activity (A-375 [12]): Active
COc1cc2c(cc1OCCCCC(=O)Nc1ccc(C)c(Nc3nccc(-c4cc(OC)c(OC)c(OC)c4)n3)c1)N=C[C@@H]1CCCN1C2=O	2.4	2.3			0.17	2			0.18	1.8	1.8		2.3	1.4	2		1.8			2.6	
COc1cc2c(cc1OCCCCC(=O)Nc1ccc(C)c(Nc3nccc(-c4cccnc4)n3)c1)N=C[C@@H]1CCCN1C2=O	0.16	2.3	41.59	Active	0.18	< 0.1	6.47	5.5	2.4	2.03	2.2	72	2.3	2.1	0.17	inactive	2.5	13.98	80.98	0.17	Activity (A-375 [9]): Active; Activity (A-375 [12]): Active
